Source: PubChem
Sampled rows, rich in hits. Any-hit rate of the full collection: about 5.8%.
T cruzi growth-1: T. cruzi intracellular proliferation inhibitors, primary screen, cell-based, beta-gal Tulahuen parasites, NIH3T3 host, luminescence; inhibition, % at 8.34 µM; actives 5.9% (n = 77,000); T. cruzi beta-gal in NIH3T3, GalScreen luminescence, 90 h; AID 624255, 2012;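 active means mean inhibition above about 93%, with at least 55% of replicates each passing it, limit read from the data, passing the limit was not always enough; inconclusive means only one of those two conditions holds; inactive means neither condition holds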
KDM4C inh: inhibitors of GASC-1 (KDM4C) histone demethylase, primary screen, biochemical, single concentration HTS | GST-KDM4C 2-372, H3K9me3 peptide, LANCE TR-FRET | inhibition, % at 12.5 µM | AID 720574, 2013 | actives 0.15% (n = 96,000) | Lysine-specific demethylase 4C (Homo sapiens), Q9H3R0;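 active means mean replicate inhibition above about 25%, with at least 55% of replicates also reaching it, limit read from the data, passing the limit was not always enough; inconclusive means only one of those two conditions met; inactive means neither condition met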
Target sequence (Q9H3R0 2-372 limits assumed): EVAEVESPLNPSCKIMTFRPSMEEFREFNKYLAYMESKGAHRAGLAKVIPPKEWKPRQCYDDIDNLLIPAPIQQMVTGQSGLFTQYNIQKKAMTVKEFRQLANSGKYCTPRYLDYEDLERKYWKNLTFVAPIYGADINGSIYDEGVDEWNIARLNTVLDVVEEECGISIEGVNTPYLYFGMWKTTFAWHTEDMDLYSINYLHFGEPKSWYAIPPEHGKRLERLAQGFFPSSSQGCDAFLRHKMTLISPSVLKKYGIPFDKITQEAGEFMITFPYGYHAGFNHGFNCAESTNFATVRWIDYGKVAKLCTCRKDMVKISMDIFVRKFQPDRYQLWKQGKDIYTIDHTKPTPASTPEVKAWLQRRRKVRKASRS
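Assay system: GST-GASC-1 enzyme fragment 2-372 | Amount: 10 nM enzyme | Medium: HEPES buffer, pH 7.5, plus ascorbate | Reagent: H3K9me3 peptide substrate, Fe(II), 2-oxoglutarate | Doses: Single-point compound screen | Incubation: 30 min demethylation and 1 h detection at room temperature | Measured by: LANCE TR-FRET, excitation 340 nm, emissions 618 and 671 nm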
IDH1 R132H inh: inhibitors of IDH1 R132H reductase, primary screen, biochemical, plate reader, single point; Isocitrate dehydrogenase [NADP] cytoplasmic (Homo sapiens), O75874; diaphorase/resazurin fluorescence, 60 min; inhibition, % at 10 µM; actives 0.18% (n = 70,000); AID 624101, 2012; in the data active means inhibition above about 34%; inconclusive means no clear call, values can overlap the other calls; inactive means below about 11%;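 further: 0% = DMSO and 100% = no enzyme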
Pf Dd2 growth: P. falciparum Dd2 growth inhibitors, primary screen, SYBR Green fluorescence, single dose replicates. actives 2.3% (n = 94,000). AID 1159554, 2015. 72 h; stronger effect = lower value. activity change, % at 10 µM; in the data active means activity change below about -80%; inconclusive means no clear call, values can overlap the other calls
T cruzi growth-2: T. cruzi intracellular proliferation inhibitors, confirmation, cell-based, NIH3T3 host, beta-gal parasite, luminescence, cherry-pick; shares compounds with T cruzi growth-1; T. cruzi beta-gal in NIH3T3, GalScreen luminescence, 90 h; inhibition, % at 8.35 µM; actives 72% (n = 5,600);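 active means mean replicate inhibition above about 95% and at least 55% of replicates individually reaching it, limit read from the data; inconclusive means only one of the two criteria is met; inactive means neither criterion is met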
T cruzi growth-3: inhibitors of intracellular T. cruzi replication, confirmation, NIH3T3 host cells, beta-gal parasites, cherry-pick, set 2; shares compounds with T cruzi growth-1; T. cruzi beta-gal in NIH3T3, GalScreen luminescence, 90 h; inhibition, % at 2.09 µM; actives 21% (n = 5,600); AID 651740, 2012;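 active means mean inhibition above about 95%, with at least 55% of replicates also reaching it, limit read from the data; inconclusive means meets just one of the two conditions; inactive means meets neither condition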;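 further: plate controls were neutral control median for no effect and positive control median for full effect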
3T3 cytotox: cytotoxicity in mouse NIH/3T3 fibroblasts, confirmation, cytotoxicity control for T. cruzi proliferation inhibitor project, cell-based, cherry-pick, single point | shares compounds with T cruzi growth-1 | NIH/3T3 viability, CellTiter-Glo ATP luminescence, 90 h | cytotoxicity (signal decrease), % at 8.35 µM | actives 14% (n = 5,600);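 active means mean signal decrease across replicates above about 35% based on untreated-well scatter, with enough replicates individually passing, limit read from the data; inconclusive means no rule stated though some were filed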;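 further: 0% = median of neutral control wells and 100% = median of positive control wells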
NIH3T3 tox 2: NIH/3T3 fibroblast cytotoxicity, confirmation, cytotoxicity control, cell-based, cherry-pick, single point, set 2 | shares compounds with T cruzi growth-1 | NIH/3T3 viability, CellTiter-Glo ATP luminescence, 90 h | inhibition, % at 24.9 µM | actives 56% (n = 5,600) | AID 651744, 2012;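 active means mean loss of cell viability signal at or above a set limit, and enough replicates individually reaching it; inconclusive means meets only the mean limit or only the replicate share; inactive means meets neither condition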;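 further: 0% = median of neutral control wells and 100% = median of positive control wells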
Numbers without * were called inactive; ? = inconclusive; . = no result shown.

SMILES	T cruzi growth-1	KDM4C inh	IDH1 R132H inh	Pf Dd2 growth	T cruzi growth-2	T cruzi growth-3	3T3 cytotox	NIH3T3 tox 2
C[C@@H]1CN([C@@H](C)CO)C(=O)c2cc(-c3cccc(C#N)c3)cnc2O[C@H]1CN(C)C(=O)C1CCC1	-76	-1	.	16	.	.	.	.
O=C(N[C@H]1CC[C@H](CC(=O)N2CCCCC2)O[C@@H]1CO)c1ccc2c(c1)OCO2	-44	0	0	4	.	.	.	.
C/C=C/c1ccc2c(c1)O[C@H](CN(C)Cc1ccccc1F)[C@H](C)CN([C@@H](C)CO)S2(=O)=O	120*	1	0	5	111*	78	36*	105*
O=C(c1ccccn1)N1C[C@@H]2[C@H](c3ccccc31)[C@@H](CO)N2C(=O)c1ccccn1	-15	-1	.	13	.	.	.	.
Cc1ccc(S(=O)(=O)N(C)C[C@H]2Oc3c(NC(=O)CCCCCC(=O)Nc4ccccc4N)cccc3C(=O)N([C@H](C)CO)C[C@@H]2C)cc1	.	3	.	-65	.	.	.	.
O=S(=O)(c1ccccc1F)N1CC[C@H]2[C@H](CO)Nc3ccc(-c4ccccc4)cc3[C@H]21	70	0	.	16	.	.	.	.
CCN1[C@H](C(=O)N(C)C)[C@@H](CO)[C@@H]2Cn3c(ccc(-c4cccc(C(=O)N(C)C)c4)c3=O)[C@@H]21	100*	0	.	.	51	18	8	-6
N#C/C(=C(\O)COc1ccccc1)c1nc2ccccc2[nH]1	.	.	0	.	.	.	.	.
C[C@@H]1CCCCO[C@H](CN(C)C(=O)Cc2ccccc2)[C@H](C)CN([C@@H](C)CO)C(=O)c2cc(NC(=O)Nc3cccc4ccccc34)ccc2O1	101*	-2	.	-57	105*	57	-37	2
C[C@H](CO)N1C[C@H](C)[C@H](CN(C)C(=O)Nc2ccccc2)Oc2ncc(C#CC3CCCC3)cc2C1=O	61	-1	.	-34	.	.	.	.
C[C@@H]1CN([C@H](C)CO)S(=O)(=O)c2ccc(/C=C/c3ccccc3)cc2O[C@H]1CN(C)C(=O)c1ccccc1	128*	.	-4	-79	111*	87	16	100*
O=C1CN(Cc2ccccc2)C[C@H]2[C@H](c3ccc(-c4ccccc4F)cc3)[C@H](CO)N12	.	-2	.	-43	.	.	.	.
O=C(NC[C@H]1[C@H](c2ccccc2)[C@H](CO)N1Cc1ccccn1)C1CCCC1	97*	1	.	-69	48	-19	14	-1
CO[C@@H](CN(C)C(=O)Nc1ccc(Cl)cc1)[C@H](C)CN(Cc1ccccc1Cl)[C@@H](C)CO	94	0	0	-31	.	.	.	.
CC(C)CC#Cc1ccc2c(c1)O[C@@H](CN(C)C(=O)c1ccccc1F)[C@@H](C)CN([C@H](C)CO)S2(=O)=O	99*	-1	1	-44	89	90	24	103*
C[C@@H]1CN([C@H](C)CO)C(=O)Cc2cc(NC(=O)CCCCCC(=O)Nc3ccccc3N)ccc2O[C@H]1CN(C)S(=O)(=O)c1ccc(Cl)cc1	-13	-1	1	-51	.	.	.	.
C[C@@H]1CN([C@@H](C)CO)S(=O)(=O)c2ccc(C#CC3CC3)cc2O[C@H]1CN(C)C(=O)C1CCCCC1	?	-2	.	-43	105*	81	38*	29*
CCS(=O)(=O)N1CCCCN2[C@H](CO)[C@@H](c3ccc(-c4cccc(C#N)c4)cc3)[C@@H]2C1	108*	-2	.	-89*	68	0	14	69*
COc1ccc(C#Cc2ccc([C@H]3[C@H]4CN(C(=O)c5ccncc5)CCCCN4[C@H]3CO)cc2)cc1	105*	0	.	3	64	-18	50*	54*
C[C@@H]1CN([C@@H](C)CO)C(=O)c2c(c3ccccc3n2C)-c2ccccc2CO[C@@H]1CN(C)S(=O)(=O)c1ccc(Cl)cc1	100*	0	0	-87*	98*	102*	3	66*
Cc1ccc(S(=O)(=O)N(C)C[C@@H]2OCCCC[C@H](C)Oc3ccc(NS(=O)(=O)c4ccc(F)cc4)cc3C(=O)N([C@H](C)CO)C[C@H]2C)cc1	107*	-1	1	-76	107*	91	1	55*
C[C@@H]1CCCCO[C@H](CN(C)Cc2ccc(C(F)(F)F)cc2)[C@H](C)CN([C@H](C)CO)C(=O)c2cc(NC(=O)Nc3ccccc3)ccc2O1	?	-1	1	-74	96*	120*	-12	-7
COc1cccc(-c2cc(C(=O)Nc3ccc(S(=O)(=O)NC(C)=O)cc3)c3ccccc3n2)c1	.	.	-1	.	.	.	.	.
COCCN(C[C@@H]1[C@@H](c2ccccc2)[C@H](CO)N1C(C)=O)C(=O)c1ccccc1	11	-4	.	8	.	.	.	.
CC(C)CC#Cc1ccc2c(c1)O[C@H](CN(C)Cc1ccncc1)[C@H](C)CN([C@@H](C)CO)S2(=O)=O	?	0	4	-70	95*	88	49*	97*
C[C@H]1CCCCO[C@H](CN(C)S(=O)(=O)c2cccs2)[C@@H](C)CN([C@@H](C)CO)C(=O)c2cc(NC(=O)C3CCCCC3)ccc2O1	43	0	.	-78	.	.	.	.
Cc1ccc(S(=O)(=O)N[C@H]2C=C[C@H](CC(=O)N3CCC(Cc4ccccc4)CC3)O[C@H]2CO)cc1	125*	-1	0	-19	103*	-4	-1	8
C[C@H](CO)N1C[C@H](C)[C@H](CN(C)S(=O)(=O)c2ccccc2F)Oc2ncc(C#Cc3ccccc3)cc2C1=O	-10	.	0	-55	.	.	.	.
CO[C@@H]1CN(C)C(=O)c2cc(NC(=O)C3CC3)ccc2OC[C@H](C)N(Cc2cc(F)ccc2F)C[C@@H]1C	61	1	0	-71	.	.	.	.
